Assay results: ChEMBL document CHEMBL1145619, “Conformation-activity relationship on novel 4-pyridylmethylthio derivatives with antiangiogenic activity” (Bioorg Med Chem Lett, 2008)

Key:
HUVEC = test: Antiproliferative activity against VEGF-induced HUVEC cells; type: functional, cell-based; settings: Homo sapiens
[1] = molecular target: T1, Vascular endothelial growth factor receptor 2 (Homo sapiens, UniProt P35968); test: Inhibition of KDR by ELISA
Procedure, shortened: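 KDR kinase activity measured with a commercial kinase assay development kit by ELISA. The read-out is the phosphorylation level of a biotinylated peptide containing Tyr in its sequence.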

[2] = molecular target: T1, Vascular endothelial growth factor receptor 2; test: Inhibition of KDR at 10 uM by ELISA
Procedure, shortened: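 KDR kinase activity measured with a commercial kinase assay development kit by ELISA. The read-out is the phosphorylation level of a biotinylated peptide containing Tyr in its sequence. The table gives IC50 values, and gives percent inhibition at 10 µM where the IC50 exceeded the range.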

T1 sequence (P35968 whole entry): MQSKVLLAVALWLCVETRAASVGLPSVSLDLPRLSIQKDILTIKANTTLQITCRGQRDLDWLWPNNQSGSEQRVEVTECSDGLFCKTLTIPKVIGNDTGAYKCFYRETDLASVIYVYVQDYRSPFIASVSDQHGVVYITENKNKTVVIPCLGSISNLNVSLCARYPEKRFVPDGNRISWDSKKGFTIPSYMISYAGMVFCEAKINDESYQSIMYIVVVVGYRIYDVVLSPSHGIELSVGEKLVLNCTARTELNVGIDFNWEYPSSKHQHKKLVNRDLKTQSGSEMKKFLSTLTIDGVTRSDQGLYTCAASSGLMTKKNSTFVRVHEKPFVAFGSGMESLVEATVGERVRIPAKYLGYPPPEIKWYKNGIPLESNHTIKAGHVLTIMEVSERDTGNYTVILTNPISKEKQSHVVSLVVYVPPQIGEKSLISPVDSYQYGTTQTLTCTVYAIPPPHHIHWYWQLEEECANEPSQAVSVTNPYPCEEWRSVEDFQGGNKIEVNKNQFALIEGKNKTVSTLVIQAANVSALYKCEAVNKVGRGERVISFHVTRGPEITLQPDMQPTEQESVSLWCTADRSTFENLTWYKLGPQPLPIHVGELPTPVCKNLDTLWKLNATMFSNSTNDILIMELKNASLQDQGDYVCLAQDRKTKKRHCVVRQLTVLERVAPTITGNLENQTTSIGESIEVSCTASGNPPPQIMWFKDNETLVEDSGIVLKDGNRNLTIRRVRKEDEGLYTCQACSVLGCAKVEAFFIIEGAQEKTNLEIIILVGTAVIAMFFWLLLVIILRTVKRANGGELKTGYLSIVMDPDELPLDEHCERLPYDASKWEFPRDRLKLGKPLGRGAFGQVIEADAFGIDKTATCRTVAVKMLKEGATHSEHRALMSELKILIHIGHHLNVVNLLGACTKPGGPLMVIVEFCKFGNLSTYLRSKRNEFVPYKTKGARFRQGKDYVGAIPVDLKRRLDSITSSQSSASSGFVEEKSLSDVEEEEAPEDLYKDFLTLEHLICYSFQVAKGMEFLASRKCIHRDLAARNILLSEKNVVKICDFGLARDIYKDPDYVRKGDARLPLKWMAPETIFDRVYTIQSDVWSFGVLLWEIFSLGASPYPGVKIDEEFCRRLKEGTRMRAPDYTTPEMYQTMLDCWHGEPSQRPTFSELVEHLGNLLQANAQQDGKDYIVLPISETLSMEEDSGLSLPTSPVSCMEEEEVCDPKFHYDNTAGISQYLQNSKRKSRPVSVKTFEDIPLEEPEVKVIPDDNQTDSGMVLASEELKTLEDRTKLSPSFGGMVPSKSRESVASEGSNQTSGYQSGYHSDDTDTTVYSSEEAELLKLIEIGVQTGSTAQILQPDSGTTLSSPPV

| SMILES | IC50 [1] [nM] | inhibition [2] [%] | IC50 (HUVEC) [nM] |
| --- | --- | --- | --- |
| Clc1ccc(Nc2nnc(Cc3ccncc3)c3ccccc23)cc1 |  |  | 6 |
| O=C(Nc1ccc(Cl)cc1)c1cccnc1SCc1ccncc1 | 26 |  |  |
| O=C(Nc1ccc(Cl)cc1)c1ccccc1OCc1ccncc1 | > 1000 | 54 | > 2000 |

Continued, in another order:

| IC50 [1] [nM] | inhibition [2] [%] | SMILES | IC50 (HUVEC) [nM] |
| --- | --- | --- | --- |
| 46 |  | O=C(Nc1ccc(Cl)cc1)c1ccccc1SCc1ccncc1 |  |
| > 1000 | 0 | S=C(Nc1ccc(Cl)cc1)c1ccccc1OCc1ccncc1 |  |
